Reference: ChEMBL document CHEMBL2331170, “Synthesis and biological evaluation of novel pyranochalcone derivatives as a new class of microtubule stabilizing agents” (Eur J Med Chem, 2013)

How the values were obtained:
[1] = Cytotoxicity against human LO2 cells by MTT assay; format: cell-based; conditions: L02
How it was run: (§1)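 Log-phase cells were diluted to 40,000–50,000 cells/mL in medium with 10% FBS, 2 mM glutamine and antibiotics (37 °C, 5% CO₂). They were seeded in 96-well plates and treated with a range of doses. MTT was added for 4 h, the formazan was dissolved in DMSO, and absorbance was read at 590 nm.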

A-375 = assay: Cytotoxicity against human A375 cells by MTT assay; format: functional, cell-based; how it was run: as §1
K562 = assay: Cytotoxicity against human K562 cells by MTT assay; format: functional, cell-based; how it was run: as §1
HepG2 = assay: Cytotoxicity against human HepG2 cells by MTT assay; format: functional, cell-based; how it was run: as §1

Structure (SMILES) | IC50 [1] [µM] | IC50 (A-375) [µM] | IC50 (K562) [µM] | IC50 (HepG2) [µM]
COc1ccc(/C=C/C(=O)c2ccc(OC)c3c2OC(C)(C)C=C3)cc1OC(=O)CCl | > 10 | 0.45 | 0.4 | 0.12
COc1ccc(/C=C/C(=O)c2ccc(OC)c3c2OC(C)(C)C=C3)cc1O | > 10 | 0.8 | 0.63 | 0.45
COc1ccc(/C=C/C(=O)c2ccc(OC)c3c2OC(C)(C)C=C3)cc1OCCN1CCCC1 | 9.5 | 3.81 | 3.05 | > 10
COc1ccc(/C=C/C(=O)c2ccc(OC)c3c2OC(C)(C)C=C3)cc1OS(=O)(=O)c1ccc(C)cc1 | > 10 | 2.4 | 7.85 | 3.6
COc1ccc(/C=C/C(=O)c2ccc(OC)c3c2OC(C)(C)C=C3)cc1OC(=O)c1ccc(Br)cc1 | 8.4 | 0.42 | 1.11 | 0.68
COc1ccc(/C=C/C(=O)c2ccc(OC)c3c2OC(C)(C)C=C3)cc1OC(=O)Cc1ccc(Cl)c(Cl)c1 | > 10 | 0.7 | 0.43 | 0.6
COc1ccc(/C=C/C(=O)c2ccc(OC)c3c2OC(C)(C)C=C3)cc1OCCN1CCOCC1 | > 10 | 8.2 | 8.35 | > 10
COc1ccc(/C=C/C(=O)c2ccc(OC)c3c2OC(C)(C)C=C3)cc1OCCCN(C)C | 8.6 | 4.1 | 2.92 | 5.55
COc1ccc(/C=C/C(=O)c2ccc(OC)c3c2OC(C)(C)C=C3)cc1OCC=C(C)C | > 10 | > 10 | > 10 | > 10
COc1ccc(/C=C/C(=O)c2ccc(OC)c3c2OC(C)(C)C=C3)cc1OC(=O)C(C)C | > 10 | 0.31 | 0.57 | 0.25
COc1ccc(/C=C/C(=O)Oc2cc(/C=C/C(=O)c3ccc(OC)c4c3OC(C)(C)C=C4)ccc2OC)cc1 | 18 | 2.63 | 0.38 | 0.43
COc1cccc(C(=O)Oc2cc(/C=C/C(=O)c3ccc(OC)c4c3OC(C)(C)C=C4)ccc2OC)c1 | > 10 | 0.8 | 0.79 | 0.87
COc1ccc(/C=C/C(=O)c2ccc(OC)c3c2OC(C)(C)C=C3)cc1OC(=O)C1CC1 | > 10 | 0.38 | 0.41 | 0.22
COc1ccc(/C=C/C(=O)c2ccc(OC)c3c2OC(C)(C)C=C3)cc1OCCN1CCCCC1 | 9.15 | 3 | 2.08 | 4.4
C#CCOc1cc(/C=C/C(=O)c2ccc(OC)c3c2OC(C)(C)C=C3)ccc1OC | > 10 | > 10 | > 10 | > 10
COc1ccc(/C=C/C(=O)c2ccc(OC)c3c2OC(C)(C)C=C3)cc1OC(=O)Cc1cccc(C(F)(F)F)c1 | > 10 | 0.48 | 0.29 | 0.57
C=CC(=O)Oc1cc(/C=C/C(=O)c2ccc(OC)c3c2OC(C)(C)C=C3)ccc1OC | > 10 | 0.39 | 0.3 | 0.16
C=CCOc1cc(/C=C/C(=O)c2ccc(OC)c3c2OC(C)(C)C=C3)ccc1OC | > 20 | > 10 | > 10 | > 10
COc1ccc(/C=C/C(=O)c2ccc(OC)c3c2OC(C)(C)C=C3)cc1OS(=O)(=O)Cc1ccccc1 | > 10 | > 10 | > 10 | > 10
COc1ccc(/C=C/C(=O)c2ccc(OC)c3c2OC(C)(C)C=C3)cc1OCCO | > 10 | 9.6 | > 10 | > 10
COc1ccc(/C=C/C(=O)c2ccc(OC)c3c2OC(C)(C)C=C3)cc1 [MILLEPACHINE] | > 20 | 3.58 | – | –
COc1ccc(/C=C/C(=O)c2ccc(OC)c3c2OC(C)(C)C=C3)cc1OS(C)(=O)=O | > 10 | > 10 | 9.24 | 9.18
